Experiments:
[1] = target: T1, 5-hydroxytryptamine receptor 7 (Homo sapiens, UniProt P34969); experiment: Inhibition (at 1 uM) of radioligand [3H]LSD binding to human 5-hydroxytryptamine 7 receptor on HEK293 cells; assay type: cell-based
In short: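 Human 5-HT7 binding was run with membranes from HEK293 cells expressing the receptor, incubated with 3H-LSD. Clozapine was the standard. Displacement of radioligand was recorded as percent inhibition at 1 µM.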

[2] = target: T1, 5-hydroxytryptamine receptor 7; experiment: Binding affinity towards human 5-hydroxytryptamine 7 receptor on HEK293 cells using radioligand [3H]LSD; assay type: cell-based
In short: (§1)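 Competition binding at human 5-HT7 receptor: membranes prepared from HEK293 cells expressing the receptor were incubated with 3H-LSD and a range of test concentrations. Clozapine was the reference standard. Ki values in nM were determined.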

[3] = target: T1, 5-hydroxytryptamine receptor 7; experiment: Compound was tested for its binding affinity towards human 5-hydroxytryptamine 7 receptor from HEK293 cells using radioligand [3H]LSD; assay type: cell-based; in short: as §1
[4] = target: T2, 5-hydroxytryptamine receptor 1A (Homo sapiens) (UniProt P08908); experiment: Percent inhibition (at 1 uM) against 5-hydroxytryptamine 1A receptor
T2 sequence (whole entry): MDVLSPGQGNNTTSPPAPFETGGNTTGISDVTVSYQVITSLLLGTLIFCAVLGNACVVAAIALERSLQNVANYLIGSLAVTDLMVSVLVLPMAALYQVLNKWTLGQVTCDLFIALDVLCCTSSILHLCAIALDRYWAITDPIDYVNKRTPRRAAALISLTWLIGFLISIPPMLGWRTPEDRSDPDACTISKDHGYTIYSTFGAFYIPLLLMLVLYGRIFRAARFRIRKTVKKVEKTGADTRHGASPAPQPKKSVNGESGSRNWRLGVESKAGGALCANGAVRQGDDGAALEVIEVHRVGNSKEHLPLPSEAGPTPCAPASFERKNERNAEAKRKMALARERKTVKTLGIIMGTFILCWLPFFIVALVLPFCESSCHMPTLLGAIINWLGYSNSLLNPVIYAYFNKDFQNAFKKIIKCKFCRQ

[5] = target: 5-hydroxytryptamine receptor 1B (Homo sapiens) (UniProt P28222); experiment: Percent inhibition (at 1 uM) against 5-hydroxytryptamine 1B receptor
Sequence of 5-hydroxytryptamine receptor 1B (Homo sapiens) (P28222 whole entry): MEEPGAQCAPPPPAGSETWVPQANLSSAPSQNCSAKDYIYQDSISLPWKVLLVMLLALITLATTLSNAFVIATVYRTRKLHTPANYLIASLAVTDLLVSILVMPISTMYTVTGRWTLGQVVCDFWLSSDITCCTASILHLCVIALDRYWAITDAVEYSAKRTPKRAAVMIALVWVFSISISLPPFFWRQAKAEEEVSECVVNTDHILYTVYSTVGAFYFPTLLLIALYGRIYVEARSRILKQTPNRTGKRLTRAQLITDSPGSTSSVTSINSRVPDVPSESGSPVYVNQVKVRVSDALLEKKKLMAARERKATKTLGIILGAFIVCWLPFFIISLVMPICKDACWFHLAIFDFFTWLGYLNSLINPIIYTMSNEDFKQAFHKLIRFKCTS

[6] = target: T3, 5-hydroxytryptamine receptor 1F (Homo sapiens) (UniProt P30939); experiment: Percent inhibition (at 1 uM) against 5-hydroxytryptamine 1F receptor
T3 sequence (whole entry): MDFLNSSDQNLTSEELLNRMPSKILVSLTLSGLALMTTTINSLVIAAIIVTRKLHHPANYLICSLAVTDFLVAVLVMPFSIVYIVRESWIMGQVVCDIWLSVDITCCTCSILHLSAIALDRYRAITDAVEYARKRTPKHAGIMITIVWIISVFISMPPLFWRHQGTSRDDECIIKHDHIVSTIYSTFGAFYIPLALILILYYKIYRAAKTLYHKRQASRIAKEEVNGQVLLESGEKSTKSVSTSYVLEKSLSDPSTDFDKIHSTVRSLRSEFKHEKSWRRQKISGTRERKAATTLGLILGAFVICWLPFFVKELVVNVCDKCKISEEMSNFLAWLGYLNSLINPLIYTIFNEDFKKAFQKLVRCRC

[7] = target: 5-hydroxytryptamine receptor 2A (Homo sapiens) (UniProt P28223); experiment: Percent inhibition (at 1 uM) against 5-hydroxytryptamine 2A receptor
Sequence of 5-hydroxytryptamine receptor 2A (Homo sapiens) (P28223 whole entry): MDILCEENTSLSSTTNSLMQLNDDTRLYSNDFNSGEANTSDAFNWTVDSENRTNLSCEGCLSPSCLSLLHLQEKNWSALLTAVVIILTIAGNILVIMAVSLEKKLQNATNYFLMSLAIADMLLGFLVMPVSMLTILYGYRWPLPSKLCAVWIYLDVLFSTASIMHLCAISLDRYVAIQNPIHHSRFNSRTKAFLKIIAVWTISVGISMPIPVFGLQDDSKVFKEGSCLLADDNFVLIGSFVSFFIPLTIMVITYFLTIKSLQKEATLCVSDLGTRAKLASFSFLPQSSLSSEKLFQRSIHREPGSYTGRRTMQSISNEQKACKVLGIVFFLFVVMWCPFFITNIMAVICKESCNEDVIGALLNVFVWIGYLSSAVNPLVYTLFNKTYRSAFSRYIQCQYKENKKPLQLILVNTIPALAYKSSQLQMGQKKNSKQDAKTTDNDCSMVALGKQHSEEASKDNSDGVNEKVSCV

[8] = target: 5-hydroxytryptamine receptor 1D (Homo sapiens) (UniProt P28221); experiment: Percent inhibition (at 1 uM) against 5-hydroxytryptamine 1D receptor
Sequence of 5-hydroxytryptamine receptor 1D (Homo sapiens) (P28221 whole entry): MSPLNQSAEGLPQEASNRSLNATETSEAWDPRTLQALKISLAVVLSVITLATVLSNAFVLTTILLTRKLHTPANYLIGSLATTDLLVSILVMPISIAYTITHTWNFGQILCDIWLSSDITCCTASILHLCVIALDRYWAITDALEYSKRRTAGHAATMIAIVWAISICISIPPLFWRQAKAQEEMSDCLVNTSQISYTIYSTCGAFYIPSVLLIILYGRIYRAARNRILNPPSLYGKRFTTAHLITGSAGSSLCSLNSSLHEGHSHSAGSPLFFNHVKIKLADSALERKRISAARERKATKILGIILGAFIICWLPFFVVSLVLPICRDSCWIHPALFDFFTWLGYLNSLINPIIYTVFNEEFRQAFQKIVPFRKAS

[9] = target: T4, 5-hydroxytryptamine receptor 2C (Homo sapiens) (UniProt P28335); experiment: Percent inhibition (at 1 uM) against 5-hydroxytryptamine 2C receptor
T4 sequence (whole entry): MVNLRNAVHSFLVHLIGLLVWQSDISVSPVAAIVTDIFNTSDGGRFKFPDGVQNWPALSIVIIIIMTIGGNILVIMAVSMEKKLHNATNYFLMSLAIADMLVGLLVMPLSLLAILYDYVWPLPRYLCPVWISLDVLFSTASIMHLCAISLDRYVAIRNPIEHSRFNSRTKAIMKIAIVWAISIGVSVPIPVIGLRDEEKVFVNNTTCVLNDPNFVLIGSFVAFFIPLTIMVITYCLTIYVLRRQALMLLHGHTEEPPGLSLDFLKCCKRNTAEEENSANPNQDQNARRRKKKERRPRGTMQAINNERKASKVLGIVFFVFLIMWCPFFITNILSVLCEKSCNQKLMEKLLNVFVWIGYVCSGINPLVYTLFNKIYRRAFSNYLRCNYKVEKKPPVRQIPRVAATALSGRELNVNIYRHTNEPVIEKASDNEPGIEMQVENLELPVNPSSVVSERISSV

[10] = target: T5, D(4) dopamine receptor (Homo sapiens) (UniProt P21917); experiment: Percent inhibition (at 1 uM) against Dopamine receptor D4
T5 sequence (whole entry): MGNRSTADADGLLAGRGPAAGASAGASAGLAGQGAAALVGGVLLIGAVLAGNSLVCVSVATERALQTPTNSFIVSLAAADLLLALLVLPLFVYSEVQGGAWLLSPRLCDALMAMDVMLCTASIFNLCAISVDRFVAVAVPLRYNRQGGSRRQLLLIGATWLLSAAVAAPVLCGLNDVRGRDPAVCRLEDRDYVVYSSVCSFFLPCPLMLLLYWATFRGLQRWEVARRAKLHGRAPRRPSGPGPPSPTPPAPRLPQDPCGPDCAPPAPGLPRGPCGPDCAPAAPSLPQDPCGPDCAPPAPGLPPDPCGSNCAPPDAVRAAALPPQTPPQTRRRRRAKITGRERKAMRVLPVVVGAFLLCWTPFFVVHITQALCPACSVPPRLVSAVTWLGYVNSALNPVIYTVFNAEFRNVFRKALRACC

[11] = target: D(1A) dopamine receptor (Homo sapiens) (UniProt P21728); experiment: Percent inhibition (at 1 uM) against Dopamine receptor D1
Sequence of D(1A) dopamine receptor (Homo sapiens) (P21728 whole entry): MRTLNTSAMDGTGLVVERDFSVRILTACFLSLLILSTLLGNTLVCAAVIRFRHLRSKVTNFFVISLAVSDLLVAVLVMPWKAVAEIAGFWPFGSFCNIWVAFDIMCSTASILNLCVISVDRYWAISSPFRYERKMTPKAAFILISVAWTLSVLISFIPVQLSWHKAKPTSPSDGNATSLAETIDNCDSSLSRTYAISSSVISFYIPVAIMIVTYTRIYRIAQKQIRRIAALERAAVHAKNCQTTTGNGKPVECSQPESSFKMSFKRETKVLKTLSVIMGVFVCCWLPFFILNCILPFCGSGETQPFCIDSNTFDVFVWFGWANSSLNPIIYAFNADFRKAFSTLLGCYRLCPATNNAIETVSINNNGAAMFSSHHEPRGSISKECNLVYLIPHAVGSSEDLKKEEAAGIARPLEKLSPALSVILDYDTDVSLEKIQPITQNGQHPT

[12] = target: D(2) dopamine receptor (Homo sapiens) (UniProt P14416); experiment: Percent inhibition (at 1 uM) against Dopamine receptor D2
Sequence of D(2) dopamine receptor (Homo sapiens) (P14416 whole entry): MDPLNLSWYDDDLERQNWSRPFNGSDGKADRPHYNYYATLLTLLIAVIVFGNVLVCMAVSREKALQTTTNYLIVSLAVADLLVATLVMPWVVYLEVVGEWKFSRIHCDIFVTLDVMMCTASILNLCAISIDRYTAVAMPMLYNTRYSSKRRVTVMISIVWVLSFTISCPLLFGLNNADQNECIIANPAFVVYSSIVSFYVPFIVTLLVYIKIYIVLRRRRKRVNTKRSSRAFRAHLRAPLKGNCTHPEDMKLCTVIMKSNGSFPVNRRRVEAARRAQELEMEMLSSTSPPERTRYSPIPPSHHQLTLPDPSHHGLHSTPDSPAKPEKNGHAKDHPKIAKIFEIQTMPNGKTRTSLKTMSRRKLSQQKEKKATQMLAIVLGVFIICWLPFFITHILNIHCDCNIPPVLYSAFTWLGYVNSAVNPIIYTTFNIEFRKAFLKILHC

[13] = target: D(1B) dopamine receptor (Homo sapiens) (UniProt P21918); experiment: Percent inhibition (at 1 uM) against dopamine D5 receptor
Sequence of D(1B) dopamine receptor (Homo sapiens) (P21918 whole entry): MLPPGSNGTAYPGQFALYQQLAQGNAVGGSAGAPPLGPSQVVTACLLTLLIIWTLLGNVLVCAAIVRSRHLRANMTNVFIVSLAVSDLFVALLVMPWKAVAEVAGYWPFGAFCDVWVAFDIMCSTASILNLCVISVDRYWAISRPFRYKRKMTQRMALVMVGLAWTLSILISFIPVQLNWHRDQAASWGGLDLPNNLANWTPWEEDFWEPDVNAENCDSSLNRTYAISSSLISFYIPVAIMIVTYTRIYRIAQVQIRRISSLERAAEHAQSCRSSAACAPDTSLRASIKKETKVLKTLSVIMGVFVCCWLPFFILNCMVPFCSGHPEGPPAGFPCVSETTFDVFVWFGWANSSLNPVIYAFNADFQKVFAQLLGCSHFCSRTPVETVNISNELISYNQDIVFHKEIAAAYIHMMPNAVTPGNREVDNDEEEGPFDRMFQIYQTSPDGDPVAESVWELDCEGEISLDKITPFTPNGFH

[14] = target: D(3) dopamine receptor (Homo sapiens) (UniProt P35462); experiment: Percent inhibition (at 1 uM) against Dopamine receptor D3
Sequence of D(3) dopamine receptor (Homo sapiens) (P35462 whole entry): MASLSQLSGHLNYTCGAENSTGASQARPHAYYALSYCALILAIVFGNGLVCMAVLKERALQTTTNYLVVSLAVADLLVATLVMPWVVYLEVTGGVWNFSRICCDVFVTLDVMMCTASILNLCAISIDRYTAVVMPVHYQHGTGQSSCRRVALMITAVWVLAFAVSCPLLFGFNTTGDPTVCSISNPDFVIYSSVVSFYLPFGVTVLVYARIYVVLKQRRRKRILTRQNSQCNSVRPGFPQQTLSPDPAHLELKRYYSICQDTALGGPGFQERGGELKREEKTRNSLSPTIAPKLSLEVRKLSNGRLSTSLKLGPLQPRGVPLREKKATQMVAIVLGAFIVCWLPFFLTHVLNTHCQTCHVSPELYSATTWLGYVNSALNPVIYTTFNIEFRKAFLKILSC

[15] = target: Muscarinic acetylcholine receptors; M1 & M2 (Homo sapiens) (UniProt P11229+P08172); experiment: Percent inhibition (at 1 uM) against Muscarinic acetylcholine receptor M1- Muscarinic acetylcholine receptor M2; assay type: protein assay
[16] = target: 5-hydroxytryptamine receptor 6 (Homo sapiens, UniProt P50406); experiment: Compound was tested for its binding affinity towards 5-hydroxytryptamine 6 receptor
Sequence of 5-hydroxytryptamine receptor 6 (P50406 whole entry): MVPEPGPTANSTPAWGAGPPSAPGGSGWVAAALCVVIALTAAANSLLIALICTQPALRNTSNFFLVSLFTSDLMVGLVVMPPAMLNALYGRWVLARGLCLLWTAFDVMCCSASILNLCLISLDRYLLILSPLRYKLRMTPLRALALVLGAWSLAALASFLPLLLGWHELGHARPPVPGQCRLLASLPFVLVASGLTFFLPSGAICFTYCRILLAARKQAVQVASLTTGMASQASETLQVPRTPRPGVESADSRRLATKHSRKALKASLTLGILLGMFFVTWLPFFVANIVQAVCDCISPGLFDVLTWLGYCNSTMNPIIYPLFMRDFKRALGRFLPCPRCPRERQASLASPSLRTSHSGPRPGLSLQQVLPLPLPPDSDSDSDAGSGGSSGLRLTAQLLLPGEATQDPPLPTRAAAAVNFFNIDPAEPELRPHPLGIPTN

T1 sequence (P34969 whole entry): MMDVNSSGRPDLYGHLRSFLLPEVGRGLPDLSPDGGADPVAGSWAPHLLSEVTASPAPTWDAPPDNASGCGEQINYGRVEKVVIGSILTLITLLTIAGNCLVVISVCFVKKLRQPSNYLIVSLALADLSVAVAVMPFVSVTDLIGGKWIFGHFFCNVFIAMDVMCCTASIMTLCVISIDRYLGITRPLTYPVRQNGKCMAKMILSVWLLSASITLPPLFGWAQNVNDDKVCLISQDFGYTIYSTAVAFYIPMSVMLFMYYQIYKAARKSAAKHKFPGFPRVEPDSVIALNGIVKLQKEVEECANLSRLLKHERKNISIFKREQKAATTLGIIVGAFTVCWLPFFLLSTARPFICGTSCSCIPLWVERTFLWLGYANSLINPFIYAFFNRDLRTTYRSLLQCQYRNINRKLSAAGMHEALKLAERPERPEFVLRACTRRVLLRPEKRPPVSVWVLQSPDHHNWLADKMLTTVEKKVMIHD

Row | SMILES | inhibition [1] | Ki [2] | also measured
1 | CN1CCCN(CCn2ccc3ccc(N)cc32)CC1 | 0% | – | –
2 | CC1CN(CCn2ccc3ccc(Br)cc32)CCN1 (stereo not given) | 52% | – | –
3 | CN1CCCN(CCn2ccc3ccc(OCc4ccccc4)cc32)CC1 | 28% | 182 nM | –
4 | Brc1ccc2ccn(CCN3CCNCC3)c2c1 | 61% | – | –
5 | Brc1ccc2ccn(CCN3CCCNCC3)c2c1 | 77% | – | –
6 | Brc1ccc2ccn(CCN3CCCN(CC4CC4)CC3)c2c1 | 95% | 9 nM | –
7 | Brc1ccc2ccn(CCN3CCN4CCCC4C3)c2c1 (stereo not given) | 72% | – | –
8 | CN1CCCN(CCn2ccc3c(Br)cccc32)CC1 | 33% | – | –
9 | Brc1ccc2ccn(CCN3CCCN(C4CCCC4)CC3)c2c1 | 98% | 10 nM | –
10 | CN1CCCN(CCn2ccc3cccc(Br)c32)CC1 | 18% | – | –
11 | C#Cc1ccc2ccn(CCN3CCCN(C)CC3)c2c1 | 79% | 140 nM | –
12 | Brc1ccc2ccn(CCN3CCN(C4CCCCC4)CC3)c2c1 | 36% | – | –
13 | CN1CCCN(CCn2ccc3ccc(Cl)cc32)CC1 | 85% | 34 nM | –
14 | C[C@H](Nc1nc(N)nc(NC[C@H]2C[C@@H]2c2ccc(F)cc2)n1)c1ccccc1 | – | – | IC50 [3]: < 50 nM
15 | COc1ccc2ccn(CCN3CCCN(C)CC3)c2c1 | 50% | 1570 nM | –
16 | CN1CCCN(CCn2ccc3ccc([N+](=O)[O-])cc32)CC1 | 72% | 139 nM | –
17 | CN1CCCN(CCn2ccc3ccc(F)cc32)CC1 | 60% | 288 nM | –
18 | CN1CCCN(CCn2ccc3ccc(Br)cc32)CC1 | 93% | 31 nM | –
19 | CCc1ccc2ccn(CCN3CCCN(C)CC3)c2c1 | 66% | 166 nM | –
20 | CN1CCCN(CCn2ccc3ccc(C(C)(C)O)cc32)CC1 | 6% | – | –
21 | CN1CCCN(CCn2ccc3ccc(-c4cccnc4)cc32)CC1 | 35% | – | –
22 | C=Cc1ccc2ccn(CCN3CCCN(C)CC3)c2c1 | 79% | 109 nM | –
23 | FC(F)(F)c1ccc2ccn(CCN3CCCN4CCCCC4C3)c2c1 (stereo not given) | – | 7 nM | –
24 | Brc1ccc2ccn(CCN3CCN4CCCCC4C3)c2c1 (stereo not given) | 78% | 70 nM | –

Row | SMILES | inhibition [1] | Ki [2] | also measured
25 | Brc1ccc2ccn(CCN3CCCN(C4CC4)CC3)c2c1 | 96% | 16 nM | –
26 | Brc1ccc2ccn(CCN3CCC4CCCCN4CC3)c2c1 (stereo not given) | 71% | – | –
27 | Clc1ccc2ccn(CCN3CCCN4CCCCC4C3)c2c1 (stereo not given) | – | 10 nM | –
28 | CN1CCCN(CCn2ccc3cc(Br)ccc32)CC1 | 65% | 88 nM | –
29 | Cc1cccc(C#N)c1-c1cccc2c1-c1cccc3c1[C@@H](C2)N(C)CC3 | – | 1 nM | –
30 | CN1CCCN(CCn2ccc3ccc(-c4ccsc4)cc32)CC1 | 68% | 109 nM | –
31 | Cc1ccc2ccn(CCN3CCCN(C)CC3)c2c1 | 62% | 125 nM | –
32 | CC(C)CN1CCCN(CCn2ccc3ccc(Br)cc32)CC1 | 95% | 37 nM | –
33 | CC(C)c1ccc2ccn(CCN3CCCN(C)CC3)c2c1 | 72% | 145 nM | –
34 | Brc1cccc2c1ccn2CCN1CCN2CCCCC2C1 (stereo not given) | 43% | – | –
35 | Cc1cccc(S(=O)(=O)N(C)[C@H](C)CCN2CCC(C)CC2)c1 [SB-258719] | – | – | Ki ([2]; hek293): 32 nM
36 | CC(C)(C)CN1CCCN(CCn2ccc3ccc(Br)cc32)CC1 | 70% | 163 nM | –
37 | CC1CN(CCn2ccc3ccc(Br)cc32)CC(C)N1 (stereo not given) | 26% | – | –
38 | Brc1cccc2ccn(CCN3CCN4CCCCC4C3)c12 (stereo not given) | 13% | – | –
39 | CN1CCCN(CCn2ccc3ccc(C(F)(F)F)cc32)CC1 | 89% | 23 nM | –
40 | CN1CCCN(CCn2ccc3ccc(C(N)=O)cc32)CC1 | 33% | – | –
41 | CN1CCCN(CCn2ccc3ccc(O)cc32)CC1 | 28% | – | –
42 | Brc1ccc2ccn(CCN3CCCN(c4ccccc4)CC3)c2c1 | 18% | – | –
43 | Brc1ccc2ccn(CCN3CCCN(C4CCCCC4)CC3)c2c1 | 96% | 17 nM | –
44 | CC(C)N1CCCN(CCn2ccc3ccc(Br)cc32)CC1 | 92% | 14 nM | –
45 | Brc1ccc2c(ccn2CCN2CCN3CCCCC3C2)c1 (stereo not given) | 65% | 158 nM | –
46 | Brc1ccc2ccn(CCN3CCCN4CCCCC4C3)c2c1 (stereo not given) | 99% | 3 nM | inhibition [4]: 1%; inhibition [5]: 0%; inhibition [6]: 0%; inhibition [7]: 20%; inhibition [8]: 0%; inhibition [9]: 26%; inhibition [10]: 4%; inhibition [11]: 2%; inhibition [12]: 15%; inhibition [13]: 17%; inhibition [14]: 27%; inhibition [15]: 35%; Ki [16]: 4070 nM
47 | C=C(C)c1ccc2ccn(CCN3CCCN(C)CC3)c2c1 | 72% | 70 nM | –
